# Source: ChEMBL document CHEMBL1143832, “EDP-420, a bicyclolide (bridged bicyclic macrolide), is active against Mycobacterium avium” (Antimicrob Agents Chemother, 2007)
# Calls of active or inactive are those of the source. No cut-off for these calls is given here.
# Tests used:
# [1] = tested on: Mycobacterium avium; test: Antimicrobial activity against macrolide-susceptible Mycobacterium avium by radiometric broth […] method; assay type: functional
# How it was run: (§1)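 MAC clinical blood isolates from AIDS patients; 5–10 colonies from 7H11 agar into 7H9 broth, inoculum ~5 × 10^4 CFU/ml by McFarland no. 1. Radiometric (BACTEC) broth […], T100 analysis. Controls: undiluted drug-free, 1:100 and 1:1,000 diluted inoculum, boiled-bacteria vial. Observation ~7 days. MIC range, MIC50 and MIC90 reported (susceptible n = 24; resistant n = 6).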
# [2] = tested on: Mycobacterium avium; test: Antimicrobial activity against macrolide-resistant Mycobacterium avium radiometric broth […] method; assay type: functional; how it was run: as §1
# [3] = tested on: Mycobacterium avium complex sp.; test: Antimicrobial activity against Mycobacterium avium complex 101 infected C57BL/6 beige mouse liver assessed as bacterial load at 100 mg/kg once daily 6 days a week for 4 weeks; assay type: functional
# How it was run: (§2)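 Female C57BL/6 beige mice, about 20 g, infected intravenously with about 3 × 10^7 MAC 101. Baseline mice harvested at 1 week, when treatment started: once daily, 6 days/week, for 4 weeks, alongside diluent-treated controls. Liver and spleen homogenized, diluted and plated on 7H10 agar, with CFU counted after 10 days at 37°C and expressed per gram. Student's t test.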
# [4] = tested on: Mycobacterium avium complex sp.; test: Antimicrobial activity against Mycobacterium avium complex 101 infected C57BL/6 beige mouse spleen assessed as bacterial load at 100 mg/kg once daily 6 days a week for 4 weeks; assay type: functional; how it was run: as §2
# [5] = tested on: Mycobacterium avium complex sp.; test: Antimicrobial activity against clarithromycin resistant-Mycobacterium avium complex 101 infected C57BL/6 beige mouse liver assessed as bacterial load at 100 mg/kg once daily 6 days a week for 4 weeks; assay type: functional
# How it was run: (§3)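 Female beige mice (~20 g) infected intravenously with ~3 × 107 clarithromycin-resistant MAC 101 (from spleen of clarithromycin-treated MAC 101-infected mouse). Treatment started 1 week post-infection, once daily, 6 days/week, 4 weeks. Baseline mice harvested at 1 week; diluent-treated controls in parallel. Liver and spleen homogenized, diluted, plated on 7H10 agar, CFU counted after 10 days at 37°C. Mean CFU/g ± SEM.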
# [6] = tested on: Mycobacterium avium complex sp.; test: Antimicrobial activity against clarithromycin resistant-Mycobacterium avium complex 101 infected C57BL/6 beige mouse liver assessed as bacterial load at 40 mg/kg once daily 6 days a week for 4 weeks; assay type: functional; how it was run: as §3
# [7] = tested on: Mycobacterium avium complex sp.; test: Antimicrobial activity against clarithromycin resistant-Mycobacterium avium complex 101 infected C57BL/6 beige mouse spleen assessed as bacterial load at 100 mg/kg once daily 6 days a week for 4 weeks; assay type: functional; how it was run: as §3
# [8] = tested on: Mycobacterium avium complex sp.; test: Antimicrobial activity against clarithromycin resistant-Mycobacterium avium complex 101 infected C57BL/6 beige mouse spleen assessed as bacterial load at 40 mg/kg once daily 6 days a week for 4 weeks; assay type: functional; how it was run: as §3
# [9] = tested on: Mycobacterium avium complex sp.; test: Antimicrobial activity against Mycobacterium avium complex 101 infected C57BL/6 beige mouse spleen assessed as bacterial load after 8 weeks; assay type: functional
# [10] = tested on: Mycobacterium avium complex sp.; test: Antimicrobial activity against Mycobacterium avium complex 101 infected C57BL/6 beige mouse spleen assessed as bacterial load after 12 weeks; assay type: functional
# [11] = Cmax in mouse serum at 15 mg/kg, po; assay type: ADME, organism-based; parameters: dose 15 mg/kg, route oral
# [12] = Tmax in mouse serum at 15 mg/kg, po; assay type: ADME, organism-based; parameters: dose 15 mg/kg, route oral
# [13] = Half life in mouse serum at 15 mg/kg, po; assay type: ADME, organism-based; parameters: dose 15 mg/kg, route oral
# [14] = tested on: Mycobacterium avium complex sp.; test: Antibacterial activity against Mycobacterium avium complex 101 in U937 cells at 0.5 ug/ml after 4 days; details: U-937
# [15] = tested on: Mycobacterium avium complex sp.; test: Antimicrobial activity against Mycobacterium avium complex 101 infected C57BL/6 beige mouse liver assessed as bacterial load at 40 mg/kg once daily 6 days a week for 4 weeks; assay type: functional; how it was run: as §2
# [16] = tested on: Mycobacterium avium complex sp.; test: Antimicrobial activity against Mycobacterium avium complex 101 infected C57BL/6 beige mouse spleen assessed as bacterial load at 40 mg/kg once daily 6 days a week for 4 weeks; assay type: functional; how it was run: as §2
SMILES,MIC50 [1] [µg/mL],MIC90 [1] [µg/mL],MIC [2] [µg/mL],CFU [3],CFU [4],CFU [5],CFU [6],CFU [7],CFU [8],CFU [9],CFU [10],Cmax [11] [ng/mL],Tmax [12] [h],half-life [13] [h],Activity [14],CFU [15],CFU [16]
CC[C@H]1OC(=O)[C@H](C)C(=O)[C@H](C)[C@@H](O[C@@H]2O[C@H](C)C[C@H](N(C)C)[C@H]2O)[C@@]2(C)C[C@@H](C)/C(=N\C(C)=O)[C@H](C)[C@@H](OC/C(=N\OCc3ccc(-n4cccn4)nc3)CO2)[C@]1(C)O [MODITHROMYCIN],4,8,32,7.1 10^6/g,1.2 10^7/g,1.7 10^8/g,2.5 10^8/g,5.7 10^8/g,2.7 10^8/g,2.3 10^5/g,2.5 10^5/g,2500,1.5,3.3,Active,–,–
CC[C@H]1OC(=O)[C@H](C)[C@@H](O[C@H]2C[C@@](C)(OC)[C@@H](O)[C@H](C)O2)[C@H](C)[C@@H](O[C@@H]2O[C@H](C)C[C@H](N(C)C)[C@H]2O)[C@](C)(OC)C[C@@H](C)C(=O)[C@H](C)[C@@H](O)[C@]1(C)O [CLARITHROMYCIN],2,4,> 64,2.8 10^7/g,6.6 10^7/g,2.8 10^8/g,–,8 10^8/g,–,–,–,–,–,–,–,–,–
CC[C@H]1OC(=O)[C@H](C)[C@@H](O[C@H]2C[C@@](C)(OC)[C@@H](O)[C@H](C)O2)[C@H](C)[C@@H](O[C@@H]2O[C@H](C)C[C@H](N(C)C)[C@H]2O)[C@](C)(O)C[C@@H](C)CN(C)[C@H](C)[C@@H](O)[C@]1(C)O [AZITHROMYCIN],16,16,> 512,–,–,–,–,–,–,–,–,–,–,–,–,–,–
CC[C@H]1OC(=O)[C@H](C)C(=O)[C@H](C)[C@@H](O[C@@H]2O[C@H](C)C[C@H](N(C)C)[C@H]2O)[C@](C)(OC)C[C@@H](C)C(=O)[C@H](C)[C@H]2N(CCCCn3cnc(-c4cccnc4)c3)C(=O)O[C@]12C [TELITHROMYCIN],32,> 64,–,–,–,–,–,–,–,–,–,5500,1,1.5,–,–,–
O[C@@H](c1cc(C(F)(F)F)nc2c(C(F)(F)F)cccc12)[C@H]1CCCCN1 [MEFLOQUINE],–,–,–,–,–,–,2.9 10^7/g,–,4.6 10^7/g,–,–,–,–,–,–,1.8 10^7/g,4.8 10^7/g
